# Assay results gathered from unrelated publications.
# Compare with care: the assays were run in different laboratories.
SMILES,tested on,test,test system,setting,endpoint,value
CC(=O)OCC1=C(C(=O)O)N2C(=O)[C@@H](NC(=O)Cc3cccs3)[C@H]2SC1,Salmonella enterica,"microbial growth, broth dilution",TYPHIMURIUM,,MIC,< 127 µg/mL
O=C(O)c1cn(C2CC2)c2cc(N3CCNCC3)c(F)cc2c1=O,Salmonella enterica,microbial growth,ATCC13311,,MIC,4 µM
C=CC(=O)NC1CCN(c2ncc3ncnc(Nc4ccc(Oc5ccc6c(c5)ncn6C)c(C)c4)c3n2)CC1,AU565,cell growth or viability,,,EC50,0.0208 µM
CCNCCCn1c2c(c3cc(OC)c(OC)cc3c1=O)C(=O)c1cc3c(nc1-2)OCO3,TC-71,"cell growth or viability, MTS",,72 h,IC50,0.122 µM
C=C/C=C(\C)CC[C@@H]1C[C@@H](O)CC(=O)O1,Bacillus cereus,"microbial growth, broth dilution",ATCC10876,,MIC,128 µg/mL
CC(C)C[C@@H]1NC(=O)[C@@H](N(C)C(=O)[C@H](CC2CCC2)NC(=O)[C@@H]2C[C@@H](F)CN2C(=O)C2(C(F)(F)F)CC(F)(F)C2)CCCCNC(=O)C2(CC2)NC(=O)[C@H](Cc2cc(Cl)ccc2Cl)N(C)C1=O,NCI-H69,"cell growth or viability, MTT",,5 days,GI50,0.013 µM
COc1cc2c3c(n(CCCN4CCOCC4)c(=O)c2cc1OC)-c1nc2c(cc1C3=O)OCO2,RPMI-8226,"cell growth or viability, MTS",,72 h,IC50,0.905 µM
O=C(O)c1cn(C2CC2)c2cc(N3CCNCC3)c(F)cc2c1=O,Salmonella enterica,"microbial growth, broth dilution",TYPHIMURIUM,,MIC,0.03 µM
